Results on 38 compounds are retold here after PubChem BioAssay AID1800 (The Scripps Research Institute Molecular Screening Center, 2009).

The campaign covered roughly 290,000 compounds. About 1,600 (0.55%) were called active. The entries come from a sample that favours actives as a whole. Unmarked numbers belong to inactive results.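 How the source made its calls: active means inhibition above the mean of all tested compounds plus 3 SD, set per campaign (cut at about 35% in these data); inactive means the rest.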

The assay deals with Hepatitis C virus NS3 helicase. Put plainly: HCV NS3 DNA unwinding blockers – biochemical, Cy5 molecular beacon fluorescence, primary screen (AID 1800).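 Further: 0% = DMSO wells and 100% = thioflavine S control wells.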 As to conditions: at 10.9 µM, active compounds read high. Put shortly: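 Test system: hepatitis C virus NS3 helicase domain fragment enzyme. Also added: annealed dual-labelled DNA beacon duplex, ATP-started. Timing: 60 min unwinding reaction at 25 °C after ATP addition. Technique: Cy5 fluorescence. Measure: % inhibition of unwinding.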
`COc1ccc(C(=O)/C=C/c2ccc(OC3CSC3)cc2)cc1`: the inhibition is -2.94%.

As to `Oc1oc(-c2ccccc2Br)nc1/C=N/c1ccccn1`, the inhibition was -6.78%.

On to `c1ccc(CSc2nnc(-c3ccco3)c(-c3ccco3)n2)cc1`, for which the inhibition was 38.3% (active).

Take `CCc1noc(C)c1C(=O)N1CCCC(N2CCN(c3ccc(F)cc3)CC2)C1` (stereo not drawn): the inhibition was 8.93%.

Take `Cc1ccc(S(=O)(=O)Oc2ccc(/C=N/NC(=O)c3ccncc3)cc2)cc1`: the inhibition was -3.55%.

Regarding `C=CCn1c(=NC(=O)c2cccs2)sc2cc(NC(C)=O)ccc21`, the inhibition was -8.84%.

For `Cc1ccc(C)c(-n2c(SCC(=O)O)nc3sc4c(c3c2=O)CCCC4)c1`, the inhibition is 37.1% (active).

Turning to `CCCCn1c(O)c(N=NC(=O)Cn2c(C(F)(F)F)nc3ccccc32)c2ccccc21`, the inhibition is 0.68%.

For the compound `Cc1ccc(/C=C/C(=O)Nc2cc(S(=O)(=O)N3CCCCCC3)ccc2OCC(F)(F)F)o1`, the inhibition is 21.8%.

Take `O=C(Nc1ccc2nccnc2c1)c1ccco1`: the inhibition was -0.83%.

Regarding `O=C(Nc1nnc(-c2ccc(F)cc2)s1)c1c(F)cccc1Cl`, the inhibition is -8.63%.

`COc1cccc(NC(=O)CSc2nnc(Cc3ccc(OC)c(OC)c3)o2)c1`: the inhibition is -10.1%.

On to `C=CCOc1cccc(C2C(C(=O)c3ccc(C)o3)=C(O)C(=O)N2CCCn2ccnc2)c1` (stereo not drawn), for which the inhibition is -4.21%.

`Clc1ccccc1CSc1nnc(-c2ccco2)c(-c2ccco2)n1`: the inhibition is 53.8% (active).

As for `Cc1cc2nc3c(=O)n(Cc4ccccc4)c(=O)[nH]c3nc2cc1N`, the inhibition is -1.52%.

Take `COc1ccc(C)cc1-n1nnnc1SCC(=O)c1cc(C)n(Cc2ccco2)c1C`: the inhibition is 52.1% (active).

As to `CC1CCN(S(=O)(=O)c2ccc(NC(=O)C3CC(=O)N(c4ccccc4)C3)cc2)CC1` (stereo not drawn), the inhibition is -43.1%.

On to `COc1cc2ccccc2cc1C(=O)Nc1ccc(N2CCOCC2)cc1`, for which the inhibition was -2.47%.

As to `O=C1c2ccccc2S(=O)(=O)N1Cc1c(F)cccc1Cl`, the inhibition was 0.54%.

As to `CCOC(=O)c1c(-c2ccccc2)oc2cc(Br)c(O)cc12`, the inhibition was -8.03%.

On to `COc1ccc(C(=O)Nc2ccccc2C(=O)NCc2ccco2)cc1`, for which the inhibition is -9.8%.

Consider `CCCN1CCn2c3c(c4cc(Br)ccc42)CCCC31` (stereo not drawn), for which the inhibition is -17.6%.

As to `COc1nnc(-c2ccc(C)c(S(=O)(=O)N(C)C)c2)c2ccccc12`, the inhibition is -1.73%.

On to `CCc1nnc(NC(=O)/C=C/c2ccc(C)o2)s1`, for which the inhibition is 8.82%.

For `CN1CCN(C(=O)c2cnn(-c3ccccc3)c2NC(=O)c2ccc([N+](=O)[O-])cc2)CC1`, the inhibition is 5.97%.

For `O=C(c1ccc(F)cc1)n1c(=S)nc2ccccn21`, the inhibition is 12%.

In the case of `Cc1cc(C)c(OCC(=O)N/N=C/c2ccco2)c(C)c1`, the inhibition is -4.49%.

Consider `COc1ccc(CCn2c(=N)c(C(=O)NCC3CCCO3)cc3c(=O)n4cccc(C)c4nc32)cc1OC` (stereo not drawn), for which the inhibition is 0.37%.

`CC1CN(C(=S)Nc2cccc(F)c2)CC(C)O1` (stereo not drawn): the inhibition was -3.8%.

In the case of `COc1cc2c(cc1OC)C(c1ccccc1Br)NC(=O)C2` (stereo not drawn), the inhibition is 1.43%.

As to `Cc1ccc(C(=O)O)cc1-c1ccc(/C=C2\SC(=O)N(CC(=O)Nc3ccc4c(c3)OCO4)C2=O)o1`, the inhibition was 46.3% (active).

As to `CC(=O)N(C)c1ccc(NC(=O)C(F)(F)F)cc1`, the inhibition was -2.62%.

In the case of `O=C(CCCN1C(=O)/C(=C\c2ccco2)SC1=S)Nc1cccc2ccccc12`, the inhibition is 40.1% (active).

Turning to `Brc1ccc(CSc2ccc(-c3ccco3)nn2)cc1`, the inhibition is 3.25%.

For the compound `COc1ccc(C(=O)C2CCCN(C(=O)c3ccc(OC)o3)C2)c(C)c1` (stereo not drawn), the inhibition is -2.85%.

`C/C(=C\c1ccco1)C1Nc2cccc3cccc(c23)N1`: the inhibition was 15%.

As to `CCc1ccc(NC(=O)Nc2ccncc2)cc1`, the inhibition is -8.08%.

As for `Cc1ccc(Nc2nnc(SCC(=O)c3cc4ccccc4o3)s2)cc1C`, the inhibition was 13.9%.

In general, inhibition refers to the change of the read-out against control, counted positive when it falls.
